PGC1a acetyl inh: modulators of PGC1a acetylation; inhibition, % at 15.6 µM; U2OS PGC1a acetylation, AlphaScreen anti-acetyl-lysine; with virally co-expressed GCN5 acetyltransferase; actives 0.17% (n = 350,000);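 active = every replicate shows inhibition of at least 40%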;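 also: 0% = neutral control wells and 100% = positive control wells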
Cneo AK release: causes C. neoformans cell lysis; actives 0.2% (n = 360,000); adenylate kinase release luminescence, 4 h; normalised: neutral wells 0, clomiphene wells 100; lysis activity, % at 15 µM; AID 651654;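 active = mean lysis activity across replicates of at least 80%, whatever share of replicates individually reach that level; inactive = mean lysis activity below 80%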
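Assay system: C. neoformans cells. Amount: yeast cell density of 5 × 10^6 cells/mL. Technique: AK luminescence. Buffer or medium: YPD. Times: static 4 h at 37 °C with compound, 1 h detection. Dosing: single-point compound dose. Read-out: lysis from increased AK signal.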
S100A4 inh HTS: S100A4-myosin IIA interaction inhibition. actives 0.14% (n = 360,000). S100A4/TAMRA-MyoIIA peptide fluorescence polarization. P26447. inhibition, % at 10.7 µM;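 active = mean inhibition of at least 70% across replicates, with every replicate also reaching that level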
Target sequence (P26447 whole entry, looked up): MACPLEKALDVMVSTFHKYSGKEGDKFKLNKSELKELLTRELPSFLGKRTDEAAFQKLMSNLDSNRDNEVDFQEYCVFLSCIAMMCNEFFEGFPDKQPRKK
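Test system: S100A4 monomer protein. Medium: HEPES buffer with Ca2+, pH 7.2. Reagent: fluorescent myosin IIA peptide, 5 nM. Compound dosing: single-point compound testing. Timing: 5 min between mix addition and reading. Benchmarks: DMSO neutral and TFP positive wells.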
C2C12 statin: suppressors of simvastatin-induced myotoxicity in C2C12 myotubes | ATP luminescence, 48 h; scaled: DMSO 0, geranylgeraniol control 100 | actives 0.78% (n = 330,000) | AID 602340 | rescue of ATP level, % at 7.49 µM;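 active = mean ATP rescue above about 67%, or every replicate alone reaching that limit, limit read from the data, passing the limit was not always enough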;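 also: myotubes were challenged with 10 µM simvastatin during compound exposure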
SIRT5 block: inhibitors of human sirtuin-5 desuccinylase; Q9NXA8; Purified SirT5, succinyl-peptide AMC, trypsin-coupled fluorescence; actives 1.1% (n = 330,000); AID 652115; inhibition, % at 15 µM; in the data active = inhibition above about 15%
Target sequence (Q9NXA8 whole entry, looked up): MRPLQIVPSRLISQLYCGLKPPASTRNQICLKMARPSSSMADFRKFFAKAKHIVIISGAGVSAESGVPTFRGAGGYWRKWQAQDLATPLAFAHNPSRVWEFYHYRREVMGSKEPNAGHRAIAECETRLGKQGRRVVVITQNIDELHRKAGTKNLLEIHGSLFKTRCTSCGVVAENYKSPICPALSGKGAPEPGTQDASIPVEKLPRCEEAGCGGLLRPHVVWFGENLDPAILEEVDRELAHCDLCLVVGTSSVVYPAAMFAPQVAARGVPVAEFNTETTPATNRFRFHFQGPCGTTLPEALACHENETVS
Ecoli rRNA inh: selective bacterial rRNA inhibition in E. coli; E. coli WT GFP vs humanized-ribosome RFP mutants, fluorescence, 24 h; stronger effect = lower value; DMSO median 0, no signal -100; GFP signal change (wild-type ribosome), % (concentration not given with the values); actives 1.6% (n = 350,000);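 active = significant combined selectivity score with lowered wild-type GFP, culture density cut under 30%, mutant RFP and density less affected; inactive = any of these conditions unmet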
* hit, by the source's call. Most compounds without a hit are left out; they make up all but 3% or so of the library.

How did C[C@@H]1CN([C@@H](C)CO)C(=O)Cc2cc(NC(=O)CCC(F)(F)F)ccc2O[C@@H]1CN(C)Cc1ccc(C(F)(F)F)cc1 do in these assays?
PGC1a acetyl inh: -8.9; Cneo AK release: 0.4; S100A4 inh HTS: -2.9; C2C12 statin: 9.8; SIRT5 block: -1.0; Ecoli rRNA inh: -1.2

Results for CCCNC(=O)Nc1ccc2c(c1)OC[C@H](C)N(C(=O)c1ccccc1F)C[C@@H](C)[C@@H](OC)CN(C)C2=O ?
PGC1a acetyl inh: 11.5; Cneo AK release: -0.5; S100A4 inh HTS: 34.7; C2C12 statin: -14.7; SIRT5 block: 2.4; Ecoli rRNA inh: -0.8

Results for CC(C)[C@H](NC(=O)[C@H](CCCN=C(N)N)NC(=O)NC(Cc1ccccc1)C(=O)O)C(=O)NC(C=O)CCCN=C(N)N (some centres undefined) ?
PGC1a acetyl inh: 2.8; Cneo AK release: -0.8; S100A4 inh HTS: -1.6; C2C12 statin: -2.3; SIRT5 block: 46.4*

What do the screens show for `Cc1ccc(NC(=O)C[n+]2cc(-c3ccc(C)cc3)n3c2CCC3)cc1`?
PGC1a acetyl inh: 8.1; Cneo AK release: 2.6; S100A4 inh HTS: -2.2; C2C12 statin: -193.5; SIRT5 block: -6.6

How did C[C@@H]1CN([C@@H](C)CO)C(=O)c2cc(NC(=O)Nc3ccccc3)ccc2O[C@@H]1CN(C)Cc1ccc(Oc2ccccc2)cc1 do in these assays?
PGC1a acetyl inh: -10.2; Cneo AK release: 4.9; S100A4 inh HTS: 0.6; C2C12 statin: -50.5; SIRT5 block: 17.3*; Ecoli rRNA inh: -4.1

Results for COc1cccc(CN(C)C[C@H]2OCc3ccccc3-c3c(n(C)c4ccccc34)C(=O)N([C@H](C)CO)C[C@H]2C)c1 ?
PGC1a acetyl inh: -32.3; S100A4 inh HTS: 9.9; SIRT5 block: -2.9; Ecoli rRNA inh: 1.7

How did CCOC(=O)Nc1ccc(C(=O)/C=C/c2ccccc2)cc1 do in these assays?
PGC1a acetyl inh: 48.2; Cneo AK release: -3.9; S100A4 inh HTS: -2.2; C2C12 statin: -2.3; SIRT5 block: -1.2; Ecoli rRNA inh: -25.5*

Results for Clc1cc(Br)ccc1OCCN1CCOCC1 ?
Cneo AK release: -3.7; S100A4 inh HTS: 18.9; SIRT5 block: 26.4*; Ecoli rRNA inh: -3.9

What do the screens show for `CCOC(=O)c1nc2c(ccc3ccccc32)cc1C`?
PGC1a acetyl inh: -11.1; Cneo AK release: -2.2; S100A4 inh HTS: -1.8; SIRT5 block: -7.4; Ecoli rRNA inh: -31.2*

What do the screens show for `CCNC(=O)Nc1ccc2c(c1)C(=O)N(C)[C@H]1CC[C@H](CC(=O)NCc3ccccc3F)O[C@@H]1CO2`?
PGC1a acetyl inh: 2.2; Cneo AK release: 3.9; S100A4 inh HTS: 5.2; C2C12 statin: -20.7; SIRT5 block: -1.6; Ecoli rRNA inh: 0.7

Results for Nc1nc(Nc2cccc(F)c2)nc(N2CCOCC2)c1[N+](=O)[O-] ?
PGC1a acetyl inh: -10.3; Cneo AK release: -7.0; S100A4 inh HTS: -5.4; SIRT5 block: 3.1; Ecoli rRNA inh: -29.1*

How did COc1ccc(NS(=O)(=O)c2cc(NC(=O)c3cnccn3)ccc2N2CCCC2)cc1 do in these assays?
PGC1a acetyl inh: -17.4; Cneo AK release: 0.7; S100A4 inh HTS: -2.9; C2C12 statin: -9.8; SIRT5 block: -5.6; Ecoli rRNA inh: 0.6

Results for CC(=NNC(=O)c1ccncc1)c1cccc(Br)c1 ?
PGC1a acetyl inh: -7.1; Cneo AK release: 0.4; S100A4 inh HTS: -0.5; C2C12 statin: -6.9; Ecoli rRNA inh: 12.8

Results for C[C@H]1CN([C@@H](C)CO)C(=O)c2cccc(NC(=O)C3CCCCC3)c2O[C@@H]1CN(C)Cc1ccc(Oc2ccccc2)cc1 ?
PGC1a acetyl inh: -13.1; Cneo AK release: -2.0; S100A4 inh HTS: -2.9; C2C12 statin: -38.1; SIRT5 block: 2.2; Ecoli rRNA inh: -3.9

Results for O=C1/C(=C/c2ccccc2F)SC(=S)N1CCC(=O)N1CCCCC1CCO (centres undefined) ?
Cneo AK release: 7.6; S100A4 inh HTS: 16.2; C2C12 statin: 11.0; SIRT5 block: 9.6; Ecoli rRNA inh: -23.2*

Results for COc1ccccc1-c1noc2ncnc(Nc3ccc4c(c3)OCO4)c12 ?
PGC1a acetyl inh: 6.5; Cneo AK release: 2.4; S100A4 inh HTS: 9.0; C2C12 statin: -8.1; Ecoli rRNA inh: 6.7

Results for C[C@H]1CN([C@@H](C)CO)C(=O)c2cc(NC(=O)CCCCCC(=O)Nc3ccccc3N)ccc2O[C@H]1CN(C)S(=O)(=O)c1cccs1 ?
PGC1a acetyl inh: 0.5; S100A4 inh HTS: 98.3*; SIRT5 block: -1.5; Ecoli rRNA inh: -4.2

How did COc1ccc(NC(=O)Nc2ccc3c(c2)C(=O)N([C@H](C)CO)C[C@H](C)[C@@H](CN(C)C(=O)Nc2ccc(F)cc2)O3)cc1 do in these assays?
PGC1a acetyl inh: 4.1; Cneo AK release: -23.9; S100A4 inh HTS: 2.1; C2C12 statin: 0.9; SIRT5 block: 4.9; Ecoli rRNA inh: 0.7

How did CCCNC(=O)C[C@H]1CC[C@H]2[C@@H](COC[C@@H](O)CN2S(=O)(=O)c2ccc(Oc3ccccc3)cc2)O1 do in these assays?
PGC1a acetyl inh: -6.1; Cneo AK release: 90.4*; S100A4 inh HTS: 11.9; C2C12 statin: -9.4; SIRT5 block: 2.5; Ecoli rRNA inh: -1.7

How did CCS(=O)(=O)N1CC2(C1)CN(S(=O)(=O)c1cn(C)cn1)[C@@H](CO)c1[nH]c3cc(OC)ccc3c12 do in these assays?
PGC1a acetyl inh: 3.1; S100A4 inh HTS: -5.8; SIRT5 block: 30.2*; Ecoli rRNA inh: 4.6

What do the screens show for `CCC(=O)Oc1c(S(=O)(=O)c2ccc(C)cc2)c(C)nn1C(C)(C)C`?
PGC1a acetyl inh: 8.9; Cneo AK release: 0.2; C2C12 statin: 106.2*

Results for C[C@@H]1CN([C@H](C)CO)S(=O)(=O)c2ccc(C#C[C@@H](C)O)cc2O[C@H]1CN(C)C(=O)c1ccccc1 ?
PGC1a acetyl inh: 4.2; Cneo AK release: -2.2; S100A4 inh HTS: -3.8; C2C12 statin: -8.9; SIRT5 block: 0.3; Ecoli rRNA inh: -2.0

Results for CN1CCN(c2nc(-c3cccnc3)nc3scc(-c4ccccc4)c23)CC1 ?
PGC1a acetyl inh: -1.5; Cneo AK release: 0.4; S100A4 inh HTS: -2.2; C2C12 statin: -6.2; SIRT5 block: -4.1; Ecoli rRNA inh: -21.7*

How did C[C@@H]1CN([C@H](C)CO)S(=O)(=O)c2ccc(C#Cc3ccc(F)cc3)cc2O[C@H]1CN(C)C(=O)NC1CCCC1 do in these assays?
PGC1a acetyl inh: 22.6; Cneo AK release: 82.4*; S100A4 inh HTS: -0.3; C2C12 statin: -9.7; SIRT5 block: 10.6; Ecoli rRNA inh: -2.7

How did CC(NC(=O)c1ccccc1F)c1nnc(SCC(=O)Nc2nnc(C3CC3)s2)n1C (centres undefined) do in these assays?
Cneo AK release: 4.5; S100A4 inh HTS: 93.3*; SIRT5 block: -6.2; Ecoli rRNA inh: 2.0
